From publication PMC8489566 (ACS nano, 2020) come the findings set out here.

Experiment [1] deals with SIRPα. As to the kind of experiment: CD47-Fc inhibition assay. It counts as binding, human. To be noted: THP-1 macrophages, 1 μM or 50 μM peptide 1 h, Fc-receptor blockade, 2 μg/mL CD47-Fc, anti-Fc fluorescence, n = 2 sets of triplicates.
In experiment [2] the test system is human THP-1 macrophages. It counts as cell-based.
The subject of experiment [3] is mouse-derived J774A.1 macrophages. It counts as cell-based. The procedure, abridged:
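J774A.1 macrophages plated 24 h in RPMI with 10% FBS, then treated with test compound (20 nM, 1 μM or 50 μM) for 1 h at 37 °C and washed; positive control was 5 μg/mL rat anti-mouse SIRPα. Human RBCs were EDTA-washed, opsonized with 20 μg/mL rabbit anti-RBC IgG (1 h, RT), and PKH26-labelled. They were added at 10:1 for 1 h at 37 °C, then fixed and Hoechst-stained for fluorescence imaging.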

On to “nS-wt: CD47's eight amino acid binding loop, wild-type nano-Self peptide, C-terminal amide”, for which, in experiment [1], the “level of inhibition of CD47-Fc binding to macrophages” value is reported as “inhibited”. The “phagocytosis levels at maximum peptide concentration” value in experiment [2] (50 μM peptide, opsonized RBCs) was “well above those for nS-X and nS-XX controls”. Further, the “macrophages that internalize opsonized RBCs, peptide combined with anti-RBC” value in experiment [2] (maximum peptide concentration (50 μM), anti-RBC ~133 nM, n = 3) is recorded as ~ 30%. Also, the “phagocytosis compared with anti-CD47” value in experiment [2] (saturating peptide, opsonized RBCs) is on record as “gives the same result as anti-CD47”. Besides, the “phagocytosis by mouse macrophages” value in experiment [3] (J774A.1 macrophages, opsonized RBCs, high concentrations (50 μM)) is recorded as “matches anti-CD47 blockade effects”. The “effective activity in the mouse macrophage assay relative to the human assay” value in experiment [3] (weaker in mouse than in human macrophages) is ~ 100 fold.
